Measurements published in ChEMBL document CHEMBL1649355, “Synthesis and biological evaluation of novel 2,4-disubstituted-1,3-thiazoles as anti-Candida spp. agents” (2011).
Values after ≈ are worked out from the molar mass of the structure shown.

Legend:
[Candida] sake [1] = Antifungal activity against Candida sake after 24 hrs by broth microdilution method; conditions: Fermentozyma sake
Pichia kudriavzevii [2] = experiment: Antifungal activity against Candida krusei after 24 hrs by broth microdilution method
Candida albicans [3] = experiment: Antifungal activity against Candida albicans after 24 hrs by broth microdilution method
Nakaseomyces glabratus [4] = experiment: Antifungal activity against Candida glabrata after 24 hrs
Candida tropicalis [5] = experiment: Antifungal activity against Candida tropicalis after 24 hrs by broth microdilution method
Candida albicans [6] = experiment: Antifungal activity against Candida albicans after 24 hrs by MTT assay; type: functional
Summary of the method: (§1)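 Broth microdilution in Sabouraud dextrose broth per NCCLS guidance, tested against clinical Candida isolates (20 strains across species). Compounds dissolved in DMSO and serially diluted to final concentrations of 0.125–256. Inoculum 10³/mL. Each plate carried fungus-only and medium-only controls. Incubated 24 h at 37 °C. MIC reported as range per species.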

Candida tropicalis [7] = experiment: Antifungal activity against Candida tropicalis after 24 hrs by MTT assay; type: functional
Summary of the method: as §1

Nakaseomyces glabratus [8] = experiment: Antifungal activity against Candida glabrata after 24 hrs by MTT assay; type: functional
Summary of the method: as §1

Pichia kudriavzevii [9] = experiment: Antifungal activity against Candida krusei after 24 hrs by MTT assay; type: functional
Summary of the method: as §1

[Candida] sake [10] = Antifungal activity against Candida sake after 24 hrs by MTT assay; type: functional; conditions: Fermentozyma sake
Summary of the method: as §1

Structure (SMILES) | MIC ([Candida] sake [1]) [µg/mL] | MIC (Pichia kudriavzevii [2]) [µg/mL] | MIC (Candida albicans [3]) [µg/mL] | MIC (Nakaseomyces glabratus [4]) [µg/mL] | MIC (Candida tropicalis [5]) [µg/mL] | MIC (Candida albicans [6]) [µg/mL] | MIC (Candida tropicalis [7]) [µg/mL] | MIC (Nakaseomyces glabratus [8]) [µg/mL] | MIC (Pichia kudriavzevii [9]) [µg/mL] | MIC ([Candida] sake [10]) [µg/mL]
Cc1ccc(-c2csc(N/N=C\c3cccs3)n2)cc1 | 8 (≈ 26.7 µM) | 16 (≈ 53.4 µM) | 4 (≈ 13.4 µM) | 0.5 (≈ 1.67 µM) | 64 (≈ 214 µM) | – | – | – | – | –
COc1ccc(-c2csc(N/N=C\c3cccc4ccccc34)n2)cc1 | 16 (≈ 44.5 µM) | 32 (≈ 89 µM) | 4 (≈ 11.1 µM) | 2 (≈ 5.56 µM) | 64 (≈ 178 µM) | – | – | – | – | –
C/C(=N/Nc1nc(-c2ccc(C)cc2)cs1)c1ccccn1 | 32 (≈ 104 µM) | 64 (≈ 208 µM) | 2 (≈ 6.48 µM) | 4 (≈ 13 µM) | 64 (≈ 208 µM) | – | – | – | – | –
C/C(=N/Nc1nc(-c2ccc(C)cc2)cs1)c1cccnc1 | 16 (≈ 51.9 µM) | 64 (≈ 208 µM) | 0.5 (≈ 1.62 µM) | 2 (≈ 6.48 µM) | 16 (≈ 51.9 µM) | – | – | – | – | –
Cc1ccc(-c2csc(N/N=C\c3ccco3)n2)cc1 | 16 (≈ 56.5 µM) | 32 (≈ 113 µM) | 0.5 (≈ 1.76 µM) | 4 (≈ 14.1 µM) | 64 (≈ 226 µM) | – | – | – | – | –
COc1ccc(-c2csc(N/N=C(/C)c3ccc4ccccc4c3)n2)cc1 | 16 (≈ 42.8 µM) | 256 (≈ 685 µM) | 2 (≈ 5.36 µM) | 2 (≈ 5.36 µM) | 64 (≈ 171 µM) | – | – | – | – | –
C/C(=N/Nc1nc(-c2ccc(C)cc2)cs1)c1cccs1 | 32 (≈ 102 µM) | 32 (≈ 102 µM) | 0.5 (≈ 1.6 µM) | 2 (≈ 6.38 µM) | 128 (≈ 408 µM) | – | – | – | – | –
Cc1ccc(-c2csc(N/N=C\c3ccncc3)n2)cc1 | 32 (≈ 109 µM) | 128 (≈ 435 µM) | 0.5 (≈ 1.7 µM) | 4 (≈ 13.6 µM) | 64 (≈ 217 µM) | – | – | – | – | –
COc1ccc(-c2csc(N/N=C\c3c[nH]c4ccccc34)n2)cc1 | 8 (≈ 23 µM) | 64 (≈ 184 µM) | 32 (≈ 91.8 µM) | 0.5 (≈ 1.44 µM) | 64 (≈ 184 µM) | – | – | – | – | –
Cc1ccc(-c2csc(N/N=C\c3ccc4c(c3)OCO4)n2)cc1 | 8 (≈ 23.7 µM) | 64 (≈ 190 µM) | 0.125 (≈ 0.37 µM) | 4 (≈ 11.9 µM) | 16 (≈ 47.4 µM) | – | – | – | – | –
Cc1ccc(-c2csc(N/N=C\c3cccc4ccccc34)n2)cc1 | 32 (≈ 93.2 µM) | 16 (≈ 46.6 µM) | 2 (≈ 5.82 µM) | 16 (≈ 46.6 µM) | 16 (≈ 46.6 µM) | – | – | – | – | –
COc1ccc(-c2csc(N/N=C(/C)c3cccs3)n2)cc1 | 32 (≈ 97.1 µM) | 64 (≈ 194 µM) | 0.125 (≈ 0.379 µM) | 2 (≈ 6.07 µM) | 8 (≈ 24.3 µM) | – | – | – | – | –
COc1ccc(-c2csc(N/N=C(/C)c3cccnc3)n2)cc1 | 32 (≈ 98.6 µM) | 128 (≈ 395 µM) | 8 (≈ 24.7 µM) | 8 (≈ 24.7 µM) | 128 (≈ 395 µM) | – | – | – | – | –
C/C(=N/Nc1nc(-c2ccc(C)cc2)cs1)c1ccncc1 | 32 (≈ 104 µM) | 32 (≈ 104 µM) | 0.5 (≈ 1.62 µM) | 4 (≈ 13 µM) | 32 (≈ 104 µM) | – | – | – | – | –
C/C(=N/Nc1nc(-c2ccc(C)cc2)cs1)c1ccco1 | 32 (≈ 108 µM) | 64 (≈ 215 µM) | 0.5 (≈ 1.68 µM) | 4 (≈ 13.5 µM) | 64 (≈ 215 µM) | – | – | – | – | –
OC(Cn1cncn1)(Cn1cncn1)c1ccc(F)cc1F [FLUCONAZOLE] | 32 (≈ 104 µM) | 8 (≈ 26.1 µM) | 4 (≈ 13.1 µM) | 4 (≈ 13.1 µM) | 4 (≈ 13.1 µM) | – | – | – | – | –
COc1ccc(-c2csc(N/N=C(/C)c3ccco3)n2)cc1 | 16 (≈ 51.1 µM) | 16 (≈ 51.1 µM) | 0.5 (≈ 1.6 µM) | 4 (≈ 12.8 µM) | 128 (≈ 408 µM) | – | – | – | – | –
COc1ccc(-c2csc(N/N=C\c3ccc4c(c3)OCO4)n2)cc1 | 8 (≈ 22.6 µM) | 64 (≈ 181 µM) | 0.5 (≈ 1.41 µM) | 4 (≈ 11.3 µM) | 64 (≈ 181 µM) | – | – | – | – | –
C/C(=N/Nc1nc(-c2ccc(C)cc2)cs1)c1ccc2ccccc2c1 | 16 (≈ 44.8 µM) | 32 (≈ 89.5 µM) | 2 (≈ 5.59 µM) | 0.5 (≈ 1.4 µM) | 4 (≈ 11.2 µM) | – | – | – | – | –
COc1ccc(-c2csc(N/N=C(/C)c3ccccn3)n2)cc1 | 32 (≈ 98.6 µM) | 16 (≈ 49.3 µM) | 0.5 (≈ 1.54 µM) | 8 (≈ 24.7 µM) | 64 (≈ 197 µM) | – | – | – | – | –
COc1ccc(-c2csc(N/N=C\c3cccnc3)n2)cc1 | 16 (≈ 51.5 µM) | 32 (≈ 103 µM) | 4 (≈ 12.9 µM) | 16 (≈ 51.5 µM) | 64 (≈ 206 µM) | – | – | – | – | –
COc1ccc(-c2csc(N/N=C\c3ccncc3)n2)cc1 | 32 (≈ 103 µM) | 16 (≈ 51.5 µM) | 0.125 (≈ 0.403 µM) | 0.5 (≈ 1.61 µM) | 16 (≈ 51.5 µM) | – | – | – | – | –
COc1ccc(-c2csc(N/N=C\c3ccco3)n2)cc1 | 32 (≈ 107 µM) | 16 (≈ 53.4 µM) | 0.5 (≈ 1.67 µM) | 4 (≈ 13.4 µM) | 64 (≈ 214 µM) | – | – | – | – | –
Cc1ccc(-c2csc(N/N=C\c3c[nH]c4ccccc34)n2)cc1 | 32 (≈ 96.3 µM) | 32 (≈ 96.3 µM) | 0.125 (≈ 0.376 µM) | 4 (≈ 12 µM) | 64 (≈ 193 µM) | – | – | – | – | –
C/C(=N/Nc1nc(-c2ccc(C)cc2)cs1)c1cc2ccccc2oc1=O | – | – | – | – | – | 0.125 (≈ 0.333 µM) | 128 (≈ 341 µM) | 0.5 (≈ 1.33 µM) | 128 (≈ 341 µM) | 32 (≈ 85.2 µM)
Cc1ccc(-c2csc(N/N=C\c3cccnc3)n2)cc1 | 16 (≈ 54.4 µM) | 32 (≈ 109 µM) | 0.125 (≈ 0.425 µM) | 0.5 (≈ 1.7 µM) | 128 (≈ 435 µM) | – | – | – | – | –
Clc1ccccc1C(c1ccccc1)(c1ccccc1)n1ccnc1 [CLOTRIMAZOLE] | 16 (≈ 46.4 µM) | – | 2 (≈ 5.8 µM) | 2 (≈ 5.8 µM) | – | – | – | – | – | –
COc1ccc(-c2csc(N/N=C\c3cccs3)n2)cc1 | 32 (≈ 101 µM) | 64 (≈ 203 µM) | 0.125 (≈ 0.396 µM) | 0.5 (≈ 1.59 µM) | 128 (≈ 406 µM) | – | – | – | – | –
COc1ccc(-c2csc(N/N=C(/C)c3ccncc3)n2)cc1 | 16 (≈ 49.3 µM) | 128 (≈ 395 µM) | 0.5 (≈ 1.54 µM) | 4 (≈ 12.3 µM) | 32 (≈ 98.6 µM) | – | – | – | – | –
COc1ccc(-c2csc(N/N=C(/C)c3cc4ccccc4oc3=O)n2)cc1 | 32 (≈ 81.7 µM) | 32 (≈ 81.7 µM) | 2 (≈ 5.11 µM) | 2 (≈ 5.11 µM) | 2 (≈ 5.11 µM) | – | – | – | – | –
